Source: ChEMBL document CHEMBL1926683, “Synthesis and anticancer activity of 4β-alkylamidochalcone and 4β-cinnamido linked podophyllotoxins as apoptotic inducing agents” (Eur J Med Chem, 2012)
Calls of active or inactive are those of the source. No cut-off for these calls is given here.

Key:
[1] = system: A549; experiment: Induction of apoptosis in human A549 cells assessed as nuclear fragmentation at 2 uM after 24 hrs by Hoechst staining-based fluorescent microscopic analysis; format: functional, cell-based
Summary of the method: (§1)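 A-549 cells (10,000) were grown on 18-mm coverslips for 24 h, given fresh medium, then treated 24 h. Vehicle control was 0.001% DMSO. Hoechst 33258 was added to medium at […]. Apoptotic cells were quantified manually by field counts scoring cytoplasmic condensation, apoptotic bodies, nuclear fragmentation and relative fluorescence.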

[2] = system: A549; experiment: Cell cycle arrest in human A549 cells assessed as accumulation at subG1 phase at 1 uM after by propidium iodide staining-based fluorescence analysis (reference value: 2.74%); format: functional
[3] = system: A549; experiment: Induction of apoptosis in human A549 cells assessed as caspase 3 activation using Ac-DEVD as substrate at 2 uM after 48 hrs by fluorometric analysis relative to control; format: functional
Summary of the method: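 A-549 cells were seeded at 2.5 × 10⁵/well and treated. Cells were scraped into PBS, pelleted, lysed on ice 20–30 min, and cleared at 13,200 rpm. Lysate was mixed with 2X assay buffer and Ac-DEVD-AFC substrate and reacted 1 h. AFC fluorescence (ex 400, em 505 nm) was read every 5 min, expressed as fold over control. Mean of two experiments in triplicate.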

[4] = system: A549; experiment: Induction of apoptosis in human A549 cells assessed as cytoplasmic condensation at 2 uM after 24 hrs by Hoechst staining-based fluorescent microscopic analysis; format: functional, cell-based; summary of the method: as §1
[5] = system: MCF7; experiment: Anticancer activity against human MCF7 cells after 48 hrs by MTT assay; format: functional, cell-based; conditions: MCF7, 48 h
Summary of the method: (§2)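 MTT assay. Cells seeded at 1 × 10⁴/well in DMEM with 10% FBS and held 24 h at 37 °C in CO₂. Compounds were diluted in culture medium and added alongside vehicle controls, then incubated 48 h. MTT (5 mg/ml stock) was added for 4 h. Supernatant was removed, formazan dissolved in DMSO, and absorbance read at 540 nm.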

[6] = system: A549; experiment: Anticancer activity against human A549 cells after 48 hrs by MTT assay; format: functional, cell-based; conditions: A549, 48 h; summary of the method: as §2
[7] = system: A549; experiment: Induction of apoptosis in human A549 cells assessed as cytoplasmic condensation at 5 uM after 24 hrs by Hoechst staining-based fluorescent microscopic analysis; format: functional, cell-based; summary of the method: as §1
[8] = system: A549; experiment: Cell cycle arrest in human A549 cells assessed as accumulation at S phase at 1 uM after by propidium iodide staining-based fluorescence analysis (reference value: 2.74%); format: functional
[9] = system: ACHN; experiment: Anticancer activity against human ACHN cells after 48 hrs by MTT assay; format: functional, cell-based; summary of the method: as §2
[10] = system: A549; experiment: Cell cycle arrest in human A549 cells assessed as accumulation at G2/M phase at 1 uM after by propidium iodide staining-based fluorescence analysis (reference value: 9.27%); format: functional
[11] = system: A549; experiment: Induction of apoptosis in human A549 cells assessed as presence of apoptotic bodies at 2 uM after 24 hrs by Hoechst staining-based fluorescent microscopic analysis; format: functional, cell-based; summary of the method: as §1
[12] = system: A549; experiment: Induction of apoptosis in human A549 cells assessed as induction of DNA fragmentation at 5 uM after 48 hrs by agarose gel electrophoresis; format: functional, cell-based
Summary of the method: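 A-549 cells (1 × 10⁶, six-well plates) were treated 48 h after 24 h attachment. Cells were pelleted, PBS-washed and lysed. Supernatant was treated with 10% SDS and RNase-A for 2 h at 56 °C, then proteinase K for 2 h at 37 °C. DNA was precipitated with ammonium acetate and ice-cold ethanol at −80 °C, pelleted, washed with 80% ethanol, and run for ladder pattern against a 50 bp marker.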

[13] = system: A549; experiment: Induction of apoptosis in human A549 cells assessed as presence of apoptotic bodies at 5 uM after 24 hrs by Hoechst staining-based fluorescent microscopic analysis; format: functional, cell-based; summary of the method: as §1
[14] = system: A549; experiment: Cell cycle arrest in human A549 cells assessed as accumulation at G0/G1 phase at 1 uM after by propidium iodide staining-based fluorescence analysis (reference value: 83.43%); format: functional
[15] = system: A549; experiment: Induction of apoptosis in human A549 cells assessed as nuclear fragmentation at 5 uM after 24 hrs by Hoechst staining-based fluorescent microscopic analysis; format: functional, cell-based; summary of the method: as §1
[16] = system: A-375; experiment: Anticancer activity against human A375 cells after 48 hrs by MTT assay; format: functional, cell-based; conditions: A-375, 48 h; summary of the method: as §2
[17] = system: HT-29; experiment: Anticancer activity against human HT-29 cells after 48 hrs by MTT assay; format: functional, cell-based; conditions: HT-29, 48 h; summary of the method: as §2
[18] = system: A549; experiment: Cell cycle arrest in human A549 cells assessed as accumulation at G2/M phase at 5 uM after by propidium iodide staining-based fluorescence analysis (reference value: 9.27%); format: functional
[19] = system: A549; experiment: Cell cycle arrest in human A549 cells assessed as accumulation at G0/G1 phase at 5 uM after by propidium iodide staining-based fluorescence analysis (reference value: 83.43%); format: functional
[20] = system: A549; experiment: Cell cycle arrest in human A549 cells assessed as accumulation at subG1 phase at 5 uM after by propidium iodide staining-based fluorescence analysis (reference value: 2.74%); format: functional
[21] = system: A549; experiment: Cell cycle arrest in human A549 cells assessed as accumulation at S phase at 5 uM after by propidium iodide staining-based fluorescence analysis (reference value: 2.74%); format: functional

| SMILES | Activity [1] | Activity [2] [%] | fold change (FC) [3] | Activity [4] | IC50 [5] [nM] | IC50 [6] [nM] | Activity [7] | Activity [8] [%] | IC50 [9] [nM] | Activity [10] [%] | Activity [11] | Activity [12] | Activity [13] | Activity [14] [%] | Activity [15] | IC50 [16] [nM] | IC50 [17] [nM] | Activity [18] [%] | Activity [19] [%] | Activity [20] [%] | further results |
| --- | --- | --- | --- | --- | --- | --- | --- | --- | --- | --- | --- | --- | --- | --- | --- | --- | --- | --- | --- | --- | --- |
| COc1cc([C@@H]2c3cc4c(cc3[C@@H](O[C@@H]3O[C@@H]5CO[C@@H](C)O[C@H]5[C@H](O)[C@H]3O)[C@H]3COC(=O)[C@H]23)OCO4)cc(OC)c1O [ETOPOSIDE] | Active | 2.89 | 6 | Active | 680 | 2340 | Active | 7.23 | 7610 | 19.21 | Active | Active | Active | 69.82 | Active | 1390 | 1810 |  |  |  |  |
| COc1cc([C@@H]2c3cc4c(cc3[C@@H](NC(=O)/C=C/c3ccc(C(F)(F)F)cc3)[C@H]3COC(=O)[C@H]23)OCO4)cc(OC)c1OC | Active | 4.51 | 4 | Active | 19200 | 2100 | Active | 9.54 | 2180 | 38.11 | Active | Active | Active | 45.23 | Active | 18000 | 370 | 43.39 | 39.84 | 4.43 | Activity [21]: 10.16% |
| COc1cc([C@@H]2c3cc4c(cc3[C@@H](NC(=O)/C=C/c3ccccc3)[C@H]3COC(=O)[C@H]23)OCO4)cc(OC)c1OC | Active | 3.29 | 4 | Active | 19700 | 2700 | Active | 9.5 | 3910 | 61.89 | Active | Active | Active | 23.39 | Active | 13400 | 2360 | 67.78 | 18.65 | 2.62 | Activity [21]: 8.64% |
